# According to PMC3483595 (ChemMedChem, 2012):
# pIC50: −log10 of the molar value. Where “and” joins values, the source holds several entries; their conditions need not be identical. Identical values can stand only once. Like-named read-outs stand apart in the source and are kept apart here.
# Legend:
# [1] = tested on: B. subtilis 168; test: Plate assay of bacterial growth; format: cell-based; conditions: for MIC, B. subtilis 168: plate assay, overnight incubation
# How it was run: (§1)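 Exponential-phase cells (OD600 0.5) were mixed into LB with 0.2% glucose and 0.75% soft agar and poured as a lawn. Test compound (1 µL; water- or DMSO-dissolved) was spotted on the set surface and plates were incubated overnight at 37°C. The MIC was the concentration giving a clear growth-inhibition zone relative to the surrounding lawn.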
# [2] = tested on: E. coli MC4100; test: Plate assay of bacterial growth; format: cell-based; conditions: wild-type, overnight incubation
# How it was run: as §1
# [3] = target: EcSecA membrane ATPase (Escherichia coli, UniProt P10408); test: Membrane ATPase assay of SecA with urea-washed BA13 membrane; format: biochemical; conditions: read-out: IC50, EcSecA membrane ATPase
# EcSecA membrane ATPase, sequence (P10408 whole entry): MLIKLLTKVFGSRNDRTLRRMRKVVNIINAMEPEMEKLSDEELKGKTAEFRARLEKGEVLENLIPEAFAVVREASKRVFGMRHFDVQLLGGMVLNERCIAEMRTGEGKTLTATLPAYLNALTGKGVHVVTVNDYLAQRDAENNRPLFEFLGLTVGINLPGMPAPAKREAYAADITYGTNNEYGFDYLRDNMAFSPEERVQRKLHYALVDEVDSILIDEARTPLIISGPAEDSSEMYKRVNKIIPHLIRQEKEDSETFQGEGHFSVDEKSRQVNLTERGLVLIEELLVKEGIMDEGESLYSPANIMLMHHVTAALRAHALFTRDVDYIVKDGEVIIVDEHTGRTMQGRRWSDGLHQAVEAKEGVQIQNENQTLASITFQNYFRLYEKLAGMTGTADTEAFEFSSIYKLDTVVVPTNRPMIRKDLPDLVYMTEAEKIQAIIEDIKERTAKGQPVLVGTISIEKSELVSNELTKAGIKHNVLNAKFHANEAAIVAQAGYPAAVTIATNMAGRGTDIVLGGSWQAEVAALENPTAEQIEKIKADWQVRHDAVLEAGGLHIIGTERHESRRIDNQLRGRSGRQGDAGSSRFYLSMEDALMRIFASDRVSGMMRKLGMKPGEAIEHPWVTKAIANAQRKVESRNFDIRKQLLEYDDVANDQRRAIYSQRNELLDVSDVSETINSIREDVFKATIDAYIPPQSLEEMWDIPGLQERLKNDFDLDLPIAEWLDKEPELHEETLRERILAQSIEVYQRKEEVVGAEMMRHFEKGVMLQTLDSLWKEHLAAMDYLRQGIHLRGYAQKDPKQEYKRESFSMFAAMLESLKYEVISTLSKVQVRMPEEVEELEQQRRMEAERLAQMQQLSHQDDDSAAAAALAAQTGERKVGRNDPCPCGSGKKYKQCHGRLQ
# How it was run: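 Purified full-length E. coli SecA (1.5 µg per 50 µL) was combined with 3 µg urea-washed membrane from E. coli BA13 (MC4100 secA13(am) supF(ts)). Phosphate was read at 660 nm and expressed as % of the no-inhibitor control; at least triplicate.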
# [4] = target: T1, EcSecA translocation ATPase (Escherichia coli, UniProt P10408); test: Translocation ATPase assay of SecA with membrane and proOmpA; format: biochemical; conditions: read-out: IC50, EcSecA translocation ATPase
# T1 sequence (P10408 whole entry): as above
# How it was run: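 Purified full-length E. coli SecA (1.5 µg per 50 µL) was combined with 3 µg urea-washed BA13 membrane plus 1 µg purified proOmpA precursor. Reaction: 1.2 mM ATP, ovalbumin, Tris-HCl pH 7.6, KCl, NH4Cl, Mg(OAc)2, DTT, 40°C within the linear range. Released phosphate was read at 660 nm and expressed as % remaining activity versus control; at least triplicate.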
# [5] = target: F1F0-ATPase (Escherichia coli, UniProt P0ABB0+P0ABB4); test: F1F0-proton ATPase activity assay; format: biochemical; conditions: read-out: IC50, F1F0-ATPase; E. coli F1F0-proton ATPase in liposomes
# How it was run: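 F1F0-ATPase from E. coli KY7485 membranes was partially purified by sucrose gradient and reconstituted into liposomes by dialysis. Released phosphate was read photometrically at 660 nm. Activity was expressed as % of the no-inhibitor control; at least triplicate.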
# [6] = target: BsSecA intrinsic ATPase (Bacillus subtilis, UniProt P28366); test: Intrinsic ATPase assay of full-length BsSecA; format: biochemical; conditions: read-out: IC50, BsSecA intrinsic ATPase; full-length B. subtilis SecA
# BsSecA intrinsic ATPase, sequence (P28366 whole entry): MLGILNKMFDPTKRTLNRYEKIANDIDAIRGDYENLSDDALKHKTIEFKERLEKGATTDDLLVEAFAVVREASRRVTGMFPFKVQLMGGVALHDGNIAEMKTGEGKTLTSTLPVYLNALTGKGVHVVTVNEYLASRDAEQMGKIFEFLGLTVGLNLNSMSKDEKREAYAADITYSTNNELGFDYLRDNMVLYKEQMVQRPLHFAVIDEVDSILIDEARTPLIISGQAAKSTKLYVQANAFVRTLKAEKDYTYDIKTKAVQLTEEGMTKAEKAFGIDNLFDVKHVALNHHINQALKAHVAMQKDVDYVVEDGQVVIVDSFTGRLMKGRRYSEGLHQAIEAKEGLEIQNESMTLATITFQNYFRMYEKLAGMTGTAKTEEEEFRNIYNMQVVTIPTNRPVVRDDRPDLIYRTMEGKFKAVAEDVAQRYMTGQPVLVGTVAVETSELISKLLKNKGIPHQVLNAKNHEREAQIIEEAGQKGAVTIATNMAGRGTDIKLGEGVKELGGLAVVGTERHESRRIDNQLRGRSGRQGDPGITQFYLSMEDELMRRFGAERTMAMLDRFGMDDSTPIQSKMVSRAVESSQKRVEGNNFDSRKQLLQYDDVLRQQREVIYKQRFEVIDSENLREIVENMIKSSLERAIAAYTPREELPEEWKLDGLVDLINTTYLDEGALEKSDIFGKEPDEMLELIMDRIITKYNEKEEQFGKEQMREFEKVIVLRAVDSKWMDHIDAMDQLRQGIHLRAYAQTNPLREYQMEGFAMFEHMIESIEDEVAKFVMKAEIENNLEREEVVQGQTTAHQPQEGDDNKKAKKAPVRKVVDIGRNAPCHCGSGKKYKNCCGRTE
# How it was run: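 Full-length B. subtilis SecA was overexpressed from pT7div and purified, then used at 1.5 µg per 50 µL reaction in solution without membranes. Phosphate release was read at 660 nm and expressed as % remaining activity versus control; at least triplicate.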
# [7] = tested on: SecA ATPase; test: Kinetic experiments versus ATP; format: biochemical; conditions: low ATP concentrations, data not shown
# [8] = tested on: SecA-dependent protein translocation; test: SecA-dependent in vitro translocation of proOmpA into membrane vesicles; format: biochemical, E. coli; conditions: read-out: IC50, in vitro translocation of proOmpA into membrane vesicles; 35S-labeled proOmpA
# [9] = tested on: E. coli NR698; test: Plate assay of bacterial growth; format: cell-based; conditions: for MIC, E. coli NR698: plate assay, leaky mutant, overnight incubation
# [10] = target: EcN68 SecA ATPase (Escherichia coli, UniProt P10408); test: biochemical; format: biochemical
# EcN68 SecA ATPase, sequence (P10408 1-610): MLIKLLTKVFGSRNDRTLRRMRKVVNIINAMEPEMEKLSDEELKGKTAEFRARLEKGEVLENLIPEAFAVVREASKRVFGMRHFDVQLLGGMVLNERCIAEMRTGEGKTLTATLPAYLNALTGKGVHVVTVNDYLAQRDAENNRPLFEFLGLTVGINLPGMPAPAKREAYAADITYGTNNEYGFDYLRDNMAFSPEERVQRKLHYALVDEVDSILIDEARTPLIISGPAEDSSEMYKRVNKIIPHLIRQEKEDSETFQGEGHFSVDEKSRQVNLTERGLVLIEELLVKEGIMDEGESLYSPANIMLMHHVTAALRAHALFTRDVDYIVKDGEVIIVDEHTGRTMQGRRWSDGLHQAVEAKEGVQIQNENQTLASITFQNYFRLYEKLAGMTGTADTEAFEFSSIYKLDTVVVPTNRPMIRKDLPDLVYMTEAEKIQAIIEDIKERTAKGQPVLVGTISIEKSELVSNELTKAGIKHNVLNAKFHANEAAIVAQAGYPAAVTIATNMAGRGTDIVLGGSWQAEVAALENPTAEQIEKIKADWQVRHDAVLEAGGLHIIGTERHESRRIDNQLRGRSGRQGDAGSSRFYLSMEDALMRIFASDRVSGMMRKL
# [11] = tested on: E. coli NR698; test: Liquid culture growth assay; format: cell-based; conditions: 50 µM, data not shown
# [12] = tested on: E. coli NR698; test: Bactericidal effect assay; format: cell-based; conditions: 100 µM, one-hour treatment, exponential-phase cells
# [13] = tested on: B. subtilis 168; test: Bactericidal effect assay; format: cell-based; conditions: 100 µM, one-hour treatment, exponential-phase cells
# How it was run: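 Exponential-phase cultures (OD600 0.5) in LB with 0.2% glucose were exposed to test compound, with water as the control, for 1 h at 37°C. Cultures were serially diluted and spread on LB plates. Surviving CFU were counted after overnight growth at 37°C, and the effect was expressed as the drop in log CFU. At least triplicate; standard error of the mean.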
# [14] = target: T1, EcSecA translocation ATPase; conditions: read-out: IC50, translocation ATPase of SecA; cited from earlier work
# [15] = tested on: SecA-dependent protein translocation; conditions: read-out: IC50, in vitro protein translocation; cited from earlier work
# [16] = cited from earlier work
compound,measurement,setting,value
"O=C([O-])c1ccccc1-c1c2ccc(=O)c(I)c-2oc2c(I)c([O-])ccc12.[Na+].[Na+] [DI, Diiodofluorescein]","MIC, B. subtilis 168",[1],1000 µM
same,"MIC, E. coli MC4100",[2],>3000 µM
"O.O=C([O-])c1ccccc1-c1c2cc(I)c(=O)c(I)c-2oc2c(I)c([O-])c(I)cc12.[Na+].[Na+] [EB, Erythrosin B]",pIC50,[3],4.92
same,"MIC, B. subtilis 168",[1],250 to 500 µM
same,pIC50,[4],5.00
same,"MIC, E. coli MC4100",[2],>10000 µM
same,pIC50,[5],~4.52
same,pIC50,[6],4.15
same,Mode of inhibition against ATP,[7],competitive inhibitors against ATP
same,pIC50,[8],5.40
same,"MIC, E. coli NR698",[9],250 to 500 µM
"O=C1OC2(c3ccccc31)c1cc(Br)c(O)c(Br)c1Oc1c2cc(Br)c(O)c1Br [EY, Eosin Y]",MIC,"[1]; Bacillus subtilis, 168, read-out: MIC, B. subtilis 168",2500 µM
same,pIC50,[10],4.60
same,MIC,"[9]; Escherichia coli, NR698, read-out: MIC, E. coli NR698",1000 to 2500 µM
"O=C1OC2(c3cc(I)c(O)c(I)c3Oc3c2cc(I)c(O)c3I)c2c(Cl)c(Cl)c(Cl)c(Cl)c21 [RB, Rose Bengal]","MIC, B. subtilis 168",[1],3.1 µM
same,"MIC, E. coli MC4100",[2],>1000 µM
same,pIC50,[5],~5.00
same,pIC50,[6],5.15
same,Mode of inhibition against ATP,[7],competitive inhibitors against ATP
same,Inhibition of growth in liquid culture,[11],completely inhibits
same,Decrease of cell survival (CFU),[12],about 10 log units
same,pIC50,[8],6.60 and ~6.60
same,Decrease of cell survival (CFU),[13],~8 log units
same,"MIC, E. coli NR698",[9],3.1 µM
[N-]=[N+]=[N-].[Na+] [Sodium azide],pIC50,[14],2.30
same,pIC50,[15],3.22
same,Inhibition of the intrinsic ATPase of SecA,"[10]; at concentrations as high as 10 mM, cf. Table 1 EcN68",not inhibited
C/C=C/[C@H]1C(C)=C[C@H]2C[C@H](C)[C@H](O)C[C@H]2[C@]1(C)/C=C(C)/C=C/C(=O)O [pannomycin],"MIC, antibacterial activity",[16],mM range
Dinitrofluorescein [DN],"MIC, B. subtilis 168",[1],10000 µM
same,"MIC, E. coli NR698",[9],10000 to 20000 µM
